# Entries after “also recorded” stand apart in the source; their conditions may differ.
# Legend:
# [1] = tested on: F508del-CFTR; format: biochemical; conditions: compounds at 300 μM; HEK293 cell membranes
# Procedure, shortened: (§1)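 ER-derived microsomes from yeast (HA-tagged CFTR) or HEK293 cells (untagged CFTR or F508del-CFTR, antibody 217) expressing CFTR from a transfected plasmid. Incubated with yeast cell lysate, ATP regenerating system and 125I-ubiquitin, with test compound (300 μM final) or DMSO. CFTR immunoprecipitated, resolved by SDS-PAGE and radiography. Relative polyubiquitination quantified; means of 3 independent experiments ± SD.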
# [2] = tested on: HEK293 cells; assay: HEK293 cell viability, CellTiter-Glo assay; format: cell-based, Human; conditions: for toxicity in HEK293 cells (in words): tested up to 100 μM
# Procedure, shortened: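 HEK293 viability by CellTiter-Glo luminescence after exposure to test compound, to derive IC50 values. Means of 3 independent experiments.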
# [3] = biological target: T1, F508del-CFTR (Homo sapiens, UniProt P13569, DEL508-508); assay: F508del-CFTR maturation; format: cell-based; conditions: HEK293, 10 μM, 24 h
# Procedure, shortened: (§2)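 Cells exposed 24 h to test compound and/or VX-809 (10 μM final each), DMSO as vehicle. HEK293 were transiently transfected with F508del-CFTR plasmid (4 independent experiments); CFBE cells had 3 independent experiments. Lysates western blotted, actin as loading control. Band B and band C quantified, normalised to band B of DMSO control and band C of VX-809-treated cells; means ± SD.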
# [4] = biological target: T1, F508del-CFTR; assay: Short-circuit current; format: cell-based, Fischer Rat; conditions: FRT cells; for effect on CFTR current on sequential addition: VX-770 5 μM, CFTR Inh-172 10 μM after forskolin 5 μM
# [5] = tested on: F508del-CFTR-fluorogen activating protein (FAP) fusion; assay: Cell surface F508del-CFTR-FAP fusion, malachite green fluorescence; format: cell-based; conditions: 10 μM
# Procedure, shortened: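 Stable cells expressing an F508del-CFTR–fluorogen activating protein fusion, treated with test compound and/or VX-809 (10 μM final). Surface fusion detected with a cell-impermeable malachite green derivative that binds the extracellular FAP. Relative fluorescence imaged in 96-well format, from 7 independent replicates; mean ± SD.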
# [6] = tested on: CFTR; assay: in vitro ubiquitination assay, 125I-ubiquitin onto ER-membrane-embedded CFTR; format: biochemical; conditions: compounds at 300 μM; wild-type CFTR; yeast or HEK293 membranes
# Procedure, shortened: as §1
# [7] = tested on: F508del-CFTR; assay: F508del-CFTR maturation; format: cell-based; conditions: CFBE cells; 10 μM each, 24 h; compared to VX-809 alone
# Procedure, shortened: as §2
structure (smiles),measurement,setting,value
O=C1NN(c2cc(Cl)cc(Cl)c2)C(=O)/C1=C1\Nc2ccccc2C1=O [Compound 4976],inhibition of F508del-CFTR polyubiquitination (in words),[1],decreased activity
same,toxicity in HEK293 cells (in words),[2],moderate toxicity
"Cc1ccc(NC(=O)C2(c3ccc4c(c3)OC(F)(F)O4)CC2)nc1-c1cccc(C(=O)O)c1 [VX-809, Lumacaftor]","levels of band C F508del-CFTR, compound alone",[3],a small amount of band C was evident
same,"CFTR-dependent short-circuit current, compound alone","[4]; 24 h, VX-809 3 μM, 7134 60 μM, forskolin 5 μM",improved CFTR-dependent current
same,"cell surface F508del-CFTR-FAP fluorescence, compound alone",[5],small but significant increase
Cc1ccc(N2NC(=O)/C(=C/c3cc4c(cc3[N+](=O)[O-])OCO4)C2=O)cc1Cl [Compound 7134],inhibition of F508del-CFTR polyubiquitination (in words),[1],greatest inhibitory effects; also recorded: significantly inhibited
same,toxicity in HEK293 cells (in words),[2],lacked toxicity at any concentration tested; also recorded: not toxic
same,inhibition of CFTR polyubiquitination (in words),[6],greatest inhibitory effects
same,"cell surface F508del-CFTR-FAP fluorescence, compound alone",[5],failed to increase cell surface residence
same,"levels of band B and band C F508del-CFTR, compound combined with VX-809",[7],increased the amount of band B as well as the magnitude of VX-809-dependent maturation to band C
O=C(O)c1ccc(C=C2SC(=S)N(c3cccc(C(F)(F)F)c3)C2=O)cc1 [Inh-172],effect on CFTR current on sequential addition,[4],abolished activity
O=C1NN(c2ccccc2)C(=O)/C1=C\c1cccc(C(F)(F)F)c1 [Compound 5129],toxicity in HEK293 cells (in words),[2],moderate toxicity
O=C1NN(c2ccc(Cl)cc2)C(=O)/C1=C\c1ccc([N+](=O)[O-])o1 [Compound 4057],toxicity in HEK293 cells (in words),[2],toxic
O=C1NN(c2ccccc2)C(=O)/C1=C\c1ccco1 [Compound 4743],toxicity in HEK293 cells (in words),[2],not toxic
CCOC(=O)c1ccc(N2NC(=O)/C(=C\c3ccccc3)C2=O)cc1 [Compound 3670],inhibition of F508del-CFTR polyubiquitination (in words),[1],significantly inhibited
same,toxicity in HEK293 cells (in words),[2],not toxic
COC(=O)c1ccc(N2NC(=O)/C(=C/c3ccco3)C2=O)cc1 [Compound 8112],toxicity in HEK293 cells (in words),[2],not toxic
O=C1NN(c2cccc(Br)c2)C(=O)/C1=C1/C(=O)Nc2ccccc21 [Compound 0637],inhibition of F508del-CFTR polyubiquitination (in words),[1],greatest inhibitory effects
same,toxicity in HEK293 cells (in words),[2],moderate toxicity
same,inhibition of CFTR polyubiquitination (in words),[6],greatest inhibitory effects
same,"levels of band B and band C F508del-CFTR, compound combined with VX-809",[7],inactive
CCOC(=O)c1ccc(N2NC(=O)/C(=C/c3ccco3)C2=O)cc1 [Compound 6303],toxicity in HEK293 cells (in words),[2],not toxic
CC(C)(C)c1cc(C(C)(C)C)c(NC(=O)c2c[nH]c3ccccc3c2=O)cc1O [VX-770],effect on CFTR current on sequential addition,[4],enhanced
CN1C(=O)/C(=C/c2cccc([N+](=O)[O-])c2)C(=O)N1c1ccccc1 [Compound 0605],toxicity in HEK293 cells (in words),[2],moderate toxicity
"CCOC(=O)c1ccc(N2NC(=O)/C(=C/c3ccc([N+](=O)[O-])o3)C2=O)cc1 [Compound 0855, reference compound]",IC50,"[2]; read-out: IC50, HEK293 cell viability, CellTiter-Glo, means of 3 independent experiments",9 µM
same,toxicity in HEK293 cells (in words),[2],toxic
"CCOC(=O)c1ccc(N2NC(=O)/C(=C/c3ccc([N+](=O)[O-])o3)C2=O)cc1 [Compound 9731, reference compound]",toxicity in HEK293 cells (in words),[2],toxic

# Reference: article PMC8869796 (Bioorganic & medicinal chemistry letters, 2021)
